These results are taken from ChEMBL document CHEMBL1138570, “2-Acylhydrazino-5-arylpyrrole derivatives: synthesis and antifungal activity evaluation” (Eur J Med Chem, 2009).

Data set [1] concerns Pichia kudriavzevii. The experiment in a line: Antimicrobial activity against Candida krusei by broth microdilution method. The format is functional. The method, boiled down:
(§1)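 MIC by NCCLS broth microdilution. Medium was RPMI 1640 with L-glutamine, buffered with 0.165 M MOPS at pH 7.0. Twofold drug dilutions ran 0.008–200 mg/L. Inoculum was set spectrophotometrically to 10⁶ CFU/mL, then diluted in medium to 2 ×10⁴ cells/mL. Plates were incubated overnight at 35 °C in humid air, agitated, and read visually and at 450 nm.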
On the technique in general: Broth dilution looks for growth in wells or tubes with falling amounts of substance.

The test system of data set [2] is Candida parapsilosis. The experiment in a line: Antimicrobial activity against Candida parapsilosis by broth microdilution method. The format is functional. Conditions: Lodderomyces parapsilosis. The method, boiled down:
as §1

Data set [3] can be described thus: Toxicity against human SF268 cells assessed as growth inhibition at 10 uM. The format is cell-based. Particulars: SF-268 cells, read-out: GI.
In data set [4] the test system is Nakaseomyces glabratus. The experiment in a line: Antimicrobial activity against Candida glabrata by broth microdilution method. Format: functional. In a few lines:
as §1

The nature of data set [5]: Toxicity against human H460 cells assessed as growth inhibition at 10 uM. Format: cell-based. Particulars: NCI-H460 cells, read-out: GI.
Data set [6] relates to Candida parapsilosis. The experiment in a line: Antimicrobial activity against Candida parapsilosis after 72 hrs by broth microdilution method. Particulars: Lodderomyces parapsilosis. Format: functional. In a few lines:
(§2)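 MFC: after MIC reading, a sample from each well was plated on Sabouraud dextrose agar and incubated 72 h at 35 °C. MFC was taken as the minimum concentration killing >99% of the original inoculum. The MIC step was NCCLS broth microdilution in MOPS-buffered RPMI 1640 (pH 7.0), with 2 ×10⁴ cells/mL, overnight at 35 °C.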

Data set [7] relates to Pichia kudriavzevii. The experiment in a line: Antimicrobial activity against Candida krusei after 72 hrs by broth microdilution method. The format is functional. The method, boiled down:
as §2

Data set [8] concerns Nakaseomyces glabratus. The data set is described as follows: Antimicrobial activity against Candida glabrata after 72 hrs by broth microdilution method. Format: functional. The method, boiled down:
as §2

Data set [9] in a line: Toxicity against human MCF7 cells assessed as growth inhibition at 10 uM. Format: cell-based. Particulars: read-out: GI.
Data set [10] relates to Candida albicans. The data set is described as follows: Antimicrobial activity against Candida albicans ATCC 10231 by broth microdilution method. The format is functional. In a few lines:
as §1

Data set [11] concerns Candida albicans. The experiment in a line: Antimicrobial activity against Candida albicans ATCC 10231 after 72 hrs by broth microdilution method. The format is functional. Particulars: ATCC 10231, 72 h. In a few lines: as §2

Converted amounts (≈) assume the structure as drawn.

As for `COC(=O)c1cc(-c2ccc(OC)cc2)[nH]c1NNC(C)=O`, the MIC in the data set with Pichia kudriavzevii [1], against Candida parapsilosis [2], in the data set on Nakaseomyces glabratus [4] and against Candida albicans [10] was 3.12 µg/mL (≈ 10.3 µM) in each case. For the same compound, the inhibition at 10 µM in [3], in data set [5] and in data set [9] was 0% in each case. For the same compound, the MFC was 6.25 µg/mL (≈ 20.6 µM) in the data set with Candida parapsilosis [6], 6.25 µg/mL (≈ 20.6 µM) in the data set on Pichia kudriavzevii [7], 12.5 µg/mL (≈ 41.2 µM) with Nakaseomyces glabratus [8] and 3.12 µg/mL (≈ 10.3 µM) against Candida albicans [11].
As to `CCC(=O)NNc1[nH]c(-c2ccc(OC)cc2)cc1C#N`, the MIC with Pichia kudriavzevii [1] worked out at 0.78 µg/mL (≈ 2.74 µM); against Candida parapsilosis [2], 0.78 µg/mL (≈ 2.74 µM); in the data set on Nakaseomyces glabratus [4] it was 0.78 µg/mL (≈ 2.74 µM); in the data set on Candida albicans [10], 0.39 µg/mL (≈ 1.37 µM). Besides, the inhibition at 10 µM stood at 2.1% in data set [3], 0% in data set [5] and 4.6% in [9]. In addition, the MFC with Candida parapsilosis [6] turned out to be 12.5 µg/mL (≈ 44 µM); with Pichia kudriavzevii [7] it was 12.5 µg/mL (≈ 44 µM); in the data set on Nakaseomyces glabratus [8] it was 12.5 µg/mL (≈ 44 µM); with Candida albicans [11], 6.25 µg/mL (≈ 22 µM).
Turning to `COc1ccc(-c2cc(C#N)c(NNC(C)=O)[nH]2)cc1`, the MIC against Pichia kudriavzevii [1] was 1.56 µg/mL (≈ 5.77 µM); with Candida parapsilosis [2], 3.12 µg/mL (≈ 11.5 µM); in the data set on Nakaseomyces glabratus [4], 3.12 µg/mL (≈ 11.5 µM); with Candida albicans [10] it was 1.56 µg/mL (≈ 5.77 µM). In addition, the inhibition at 10 µM in [3], in data set [5] and in data set [9] was 0% each time. The MFC in the data set on Candida parapsilosis [6] came to 6.25 µg/mL (≈ 23.1 µM); against Pichia kudriavzevii [7], 3.12 µg/mL (≈ 11.5 µM); with Nakaseomyces glabratus [8], 12.5 µg/mL (≈ 46.2 µM); against Candida albicans [11] it was 6.25 µg/mL (≈ 23.1 µM).
Take `CCOC(=O)NNc1[nH]c(-c2ccc(OC)cc2)cc1C#N`: the MIC worked out at 25 µg/mL (≈ 83.2 µM) in the data set on Pichia kudriavzevii [1], 25 µg/mL (≈ 83.2 µM) against Candida parapsilosis [2], 12.5 µg/mL (≈ 41.6 µM) with Nakaseomyces glabratus [4] and 3.12 µg/mL (≈ 10.4 µM) with Candida albicans [10]. The inhibition at 10 µM in data set [3] was 0%; in data set [5], 31%; in data set [9] it was 0.9%. Further, the MFC is 100 µg/mL (≈ 333 µM) in the data set with Candida parapsilosis [6], 50 µg/mL (≈ 166 µM) against Pichia kudriavzevii [7], 50 µg/mL (≈ 166 µM) in the data set with Nakaseomyces glabratus [8] and 3.12 µg/mL (≈ 10.4 µM) in the data set with Candida albicans [11].
Turning to `COCCC(=O)NNc1[nH]c(-c2ccc(OC)cc2)cc1C(=O)OC`, the MIC against Pichia kudriavzevii [1], in the data set on Candida parapsilosis [2], against Nakaseomyces glabratus [4] and with Candida albicans [10] was 6.25 µg/mL (≈ 18 µM) throughout. Besides, the MFC in the data set with Candida parapsilosis [6] came to 12.5 µg/mL (≈ 36 µM); with Pichia kudriavzevii [7] it was 25 µg/mL (≈ 72 µM); in the data set with Nakaseomyces glabratus [8] it was 25 µg/mL (≈ 72 µM); against Candida albicans [11] it was 6.25 µg/mL (≈ 18 µM).
With `C[C@@H]1[C@H](O)[C@@H](C)/C=C/C=C/C=C/C=C/C=C/C=C/C=C/[C@H](O[C@@H]2O[C@H](C)[C@@H](O)[C@H](N)[C@@H]2O)C[C@@H]2O[C@](O)(C[C@@H](O)C[C@@H](O)[C@H](O)CC[C@@H](O)C[C@@H](O)CC(=O)O[C@H]1C)C[C@H](O)[C@H]2C(=O)O` [AMPHOTERICIN B], the MIC with Pichia kudriavzevii [1] is 0.78 µg/mL (≈ 0.844 µM); against Candida parapsilosis [2] it was 0.78 µg/mL (≈ 0.844 µM); in the data set with Nakaseomyces glabratus [4], 0.78 µg/mL (≈ 0.844 µM); in the data set with Candida albicans [10], 0.39 µg/mL (≈ 0.422 µM). Also, the MFC with Candida parapsilosis [6] is 1.56 µg/mL (≈ 1.69 µM); against Pichia kudriavzevii [7], 1.56 µg/mL (≈ 1.69 µM); with Nakaseomyces glabratus [8], 1.56 µg/mL (≈ 1.69 µM); against Candida albicans [11], 0.78 µg/mL (≈ 0.844 µM).
`OC(Cn1cncn1)(Cn1cncn1)c1ccc(F)cc1F` [FLUCONAZOLE]: the MIC worked out at 25 µg/mL (≈ 81.6 µM) against Pichia kudriavzevii [1], 0.39 µg/mL (≈ 1.27 µM) against Candida parapsilosis [2], 12.5 µg/mL (≈ 40.8 µM) against Nakaseomyces glabratus [4] and 0.78 µg/mL (≈ 2.55 µM) with Candida albicans [10]. For the same compound, the MFC is greater than 100 µg/mL in the data set on Candida parapsilosis [6], 50 µg/mL (≈ 163 µM) against Pichia kudriavzevii [7], greater than 100 µg/mL in the data set with Nakaseomyces glabratus [8] and greater than 100 µg/mL against Candida albicans [11].

What is called MIC is the least concentration at which growth counts as inhibited. Broadly, the MFC is the smallest concentration meeting the test's criterion for killing the fungus.
